Calls of active or inactive are those of the source. The rule behind the calls is not given here.

The species entered for data set [1] is Homo sapiens. Description: Activation of recombinant human C-terminal 4His-tagged CYP46A1 delta(2 to 50) F416A mutant expressed in Escherichia coli at 20 uM using cholesterol as substrate measured after 30 mins in presence of cytochrome P450 oxidoreductase by gas chromatography-mass spectrometry. The method, boiled down: (§1)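 Fixed 20 μM test compound (final, 2% methanol) with 0.5 μM purified Δ(2-50)CYP46A1 (wild type or mutant) and 1.0 μM rat P450 oxidoreductase. Buffer: 50 mM KPi pH 7.2, 100 mM NaCl, 40 μg/mL dilauroylphosphatidylcholine, 40 μM cholesterol, catalase, NADPH-regenerating system. Run 30 min at 37 °C. 24-Hydroxycholesterol measured by GC-MS against a deuterated internal standard. Fold activation over no-activator control; mean ± SD, three independent experiments.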

Data set [2] is filed under the species Homo sapiens. Description: Activation of recombinant human C-terminal 4His-tagged CYP46A1 delta(2 to 50) F405A mutant expressed in Escherichia coli at 20 uM using cholesterol as substrate measured after 30 mins in presence of cytochrome P450 oxidoreductase by gas chromatography-mass spectrometry. The method, boiled down:
as §1

Data set [3] has as its target T1, Cholesterol 24-hydroxylase (Homo sapiens, UniProt Q9Y6A2). Description: Inhibition of recombinant human C-terminal 4His-tagged CYP46A1 delta(2 to 50) mutant expressed in Escherichia coli at 60 to 100 uM using cholesterol as substrate measured after 30 mins in presence of cytochrome P450 oxidoreductase by gas chromatography-mass spectrometry. It is filed as ADME. The following applies: 0.5 h. The gist of the method:
(§2)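 Concentration-dependence curves with test compound at 0–100 μM (2% final methanol). Enzyme: 0.5 μM Δ(2-50)CYP46A1 plus 1.0 μM P450 oxidoreductase. Buffer: KPi pH 7.2, 100 mM NaCl, dilauroylphosphatidylcholine, 40 μM cholesterol, catalase, NADPH-regenerating system. Run 30 min at 37 °C. 24-Hydroxycholesterol quantified by GC-MS with a deuterated internal standard, expressed as nmol/nmol P450/min; mean ± SD, three experiments.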

The species entered for data set [4] is Homo sapiens. Description: Activation of recombinant human C-terminal 4His-tagged CYP46A1 delta(2 to 50) Y427F mutant expressed in Escherichia coli at 20 uM using cholesterol as substrate measured after 30 mins in presence of cytochrome P450 oxidoreductase by gas chromatography-mass spectrometry. The gist of the method:
as §1

Data set [5] is filed under the species Homo sapiens. Description: Activation of recombinant human C-terminal 4His-tagged CYP46A1 delta(2 to 50) K358L mutant expressed in Escherichia coli at 20 uM using cholesterol as substrate measured after 30 mins in presence of cytochrome P450 oxidoreductase by gas chromatography-mass spectrometry. The gist of the method:
as §1

Data set [6] is filed under the species Homo sapiens. Description: Activation of recombinant human C-terminal 4His-tagged CYP46A1 delta(2 to 50) K358R mutant expressed in Escherichia coli at 20 uM using cholesterol as substrate measured after 30 mins in presence of cytochrome P450 oxidoreductase by gas chromatography-mass spectrometry. The method, boiled down:
as §1

Data set [7] has as its system Cholesterol 24-hydroxylase (Homo sapiens), Q9Y6A2 [UNDEFINED MUTATION]. Description: Activation of recombinant human C-terminal 4His-tagged CYP46A1 delta(2 to 50) mutant expressed in Escherichia coli using cholesterol as substrate measured after 30 mins in presence of cytochrome P450 oxidoreductase by gas chromatography-mass spectrometry. The gist of the method:
as §2

The species named for data set [8] is Homo sapiens. Description: Activation of recombinant human C-terminal 4His-tagged CYP46A1 delta(2 to 50) R415A mutant expressed in Escherichia coli at 20 uM using cholesterol as substrate measured after 30 mins in presence of cytochrome P450 oxidoreductase by gas chromatography-mass spectrometry. The gist of the method: as §1
For data set [9], the system named is Cholesterol 24-hydroxylase (Homo sapiens), Q9Y6A2 [UNDEFINED MUTATION]. Description: Activation of recombinant human C-terminal 4His-tagged CYP46A1 delta(2 to 50) mutant expressed in Escherichia coli at 20 uM using cholesterol as substrate measured after 30 mins in presence of cytochrome P450 oxidoreductase by gas chromatography-mass spectrometry relative to control. The method, boiled down: as §1
Chain of Cholesterol 24-hydroxylase (Homo sapiens), Q9Y6A2 [UNDEFINED MUTATION] (Q9Y6A2 whole entry, looked up, stated change not applied): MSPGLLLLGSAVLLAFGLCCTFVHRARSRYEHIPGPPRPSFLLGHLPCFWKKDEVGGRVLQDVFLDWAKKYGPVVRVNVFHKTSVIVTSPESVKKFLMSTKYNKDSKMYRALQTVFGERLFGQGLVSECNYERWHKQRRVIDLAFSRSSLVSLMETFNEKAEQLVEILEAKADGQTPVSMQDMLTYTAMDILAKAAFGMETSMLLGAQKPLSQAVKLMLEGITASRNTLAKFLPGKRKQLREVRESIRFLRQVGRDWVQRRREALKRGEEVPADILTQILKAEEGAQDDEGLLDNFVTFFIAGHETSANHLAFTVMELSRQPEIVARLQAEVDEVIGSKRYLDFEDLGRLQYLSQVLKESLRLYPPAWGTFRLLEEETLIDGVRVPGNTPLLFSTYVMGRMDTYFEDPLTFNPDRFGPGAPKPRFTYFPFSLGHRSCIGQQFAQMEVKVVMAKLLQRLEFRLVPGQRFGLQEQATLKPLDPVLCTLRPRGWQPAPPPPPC

For data set [10], the species on record is Homo sapiens. Description: Activation of recombinant human C-terminal 4His-tagged CYP46A1 delta(2 to 50) Y427A mutant expressed in Escherichia coli at 20 uM using cholesterol as substrate measured after 30 mins in presence of cytochrome P450 oxidoreductase by gas chromatography-mass spectrometry. The method, boiled down:
as §1

For data set [11], the species on record is Homo sapiens. Description: Activation of recombinant human C-terminal 4His-tagged CYP46A1 delta(2 to 50) K358A mutant expressed in Escherichia coli at 20 uM using cholesterol as substrate measured after 30 mins in presence of cytochrome P450 oxidoreductase by gas chromatography-mass spectrometry. The gist of the method: as §1
The subject of data set [12] is Cholesterol 24-hydroxylase (Homo sapiens), Q9Y6A2 [UNDEFINED MUTATION]. Description: Activation of recombinant human C-terminal 4His-tagged CYP46A1 delta(2 to 50) mutant expressed in Escherichia coli at 20 uM using cholesterol as substrate measured after 30 mins in presence of cytochrome P450 oxidoreductase and L-Glu by gas chromatography-mass spectrometry relative to control. The gist of the method: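 Co-incubation of 100 μM L-Glu with 20 μM test compound, 0.5 μM Δ(2-50)CYP46A1 and 1.0 μM P450 oxidoreductase. Buffer: 50 mM KPi pH 7.2, 100 mM NaCl, phospholipid, 40 μM cholesterol, NADPH-regenerating system. Run 30 min at 37 °C. 24-Hydroxycholesterol measured by GC-MS with a deuterated internal standard. Fold activation relative to control; mean ± SD of three experiments.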

The target of data set [13] is T1, Cholesterol 24-hydroxylase. Description: Inhibition of recombinant human C-terminal 4His-tagged CYP46A1 delta(2 to 50) mutant expressed in Escherichia coli at up to 100 uM using cholesterol as substrate measured after 30 mins in presence of cytochrome P450 oxidoreductase by gas chromatography-mass spectrometry. The following applies: 0.5 h. The class given is ADME. The method, boiled down:
as §2

T1 sequence (Q9Y6A2 whole entry, looked up, stated change not applied): as above

Regarding `CC1Nc2ccc(Cl)cc2C(C#CC2CC2)(C(F)(F)F)O1` (racemic), the outcome in [1], in [4], in data set [5], in [6], in [10] and in data set [11] was Active. The result in [2], in [8] and in data set [12] was inactive. Further, the “inhibition (INH)” value in data set [3] was “Not Active”. The Activity entry in [7] was “Dose-dependent effect”. Further, the fold change (FC) in data set [9] worked out at 2.6.
In the case of `O=C1Nc2cc(O)c(Cl)cc2C(C#CC2CC2)(C(F)(F)F)O1` (racemic), the outcome in data set [1], in data set [2], in data set [4], in [5], in [6] and in [8] was Active. Besides, the outcome in [10] and in [11] was Active. Besides, in [3], the “inhibition (INH)” value was “Not Active”. Moreover, the Activity result in [7] was “Dose-dependent effect”. In addition, the figures for the fold change (FC) in [9] and in [12] were 5.8 and 6.8, respectively.
On to `CCCC#CC1(C(F)(F)F)OC(=O)Nc2ccc(Cl)cc21` (racemic), for which the result in data set [1], in [4], in data set [5], in data set [6], in data set [10] and in data set [11] was inactive. The result in data set [2] and in data set [8] was Active. The “inhibition (INH)” value in data set [3] is given as “Not Active”. Further, the Activity entry in data set [7] was “Dose-dependent effect”. In addition, the fold change (FC) in data set [9] was determined as 3.1; in data set [12] it was 3.7.
In the case of `O=C1Cc2ccc(Cl)cc2C(C#CC2CC2)(C(F)(F)F)O1` (racemic), the outcome in data set [1], in data set [2], in data set [4], in data set [5], in data set [6] and in [8] was Active. Further, the result in data set [10] and in data set [11] was Active. Also, the “inhibition (INH)” value in data set [13] is reported as “Not Active”. Further, the fold change (FC) was 1.9 in data set [9] and 2.8 in [12].
Regarding `O=C1CC(C#CC2CC2)(C(F)(F)F)c2cc(Cl)ccc2N1` (racemic), the outcome in data set [1], in [4], in data set [5], in data set [6], in data set [10] and in [11] was inactive. Further, the outcome in data set [2] and in data set [8] was Active. In addition, the “inhibition (INH)” value in data set [3] is “Not Active”. Moreover, the Activity entry in data set [7] was “Dose-dependent effect”. For the same compound, the figures for the fold change (FC) in data set [9] and in data set [12] were 3.9 and 4.6, respectively.
`O=C1Nc2ccc(Cl)cc2[C@@](C#CC2CC2)(C(F)(F)F)O1` [EFAVIRENZ]: the outcome in [1], in [5], in data set [6], in data set [10] and in data set [11] was inactive. Also, the result in [2] and in [8] was Active. In data set [3], the “inhibition (INH)” value is “Active”.
Turning to `O=C1Nc2c(O)cc(Cl)cc2[C@@](C#CC2CC2)(C(F)(F)F)O1`, the result in [1], in data set [2], in data set [4], in [5], in data set [6] and in data set [8] was Active. In addition, the outcome in [10] and in data set [11] was Active. Moreover, in data set [3], the “inhibition (INH)” value is “Not Active”. The Activity result in [7] was “Dose-dependent effect”. Further, the fold change (FC) amounted to 6.2 in data set [9] and 7.4 in data set [12].
Turning to `FC(F)(F)[C@@]1(C#CC2CC2)OCNc2ccc(Cl)cc21`, the result in data set [1], in [4], in data set [5], in data set [6], in [10] and in data set [11] was Active. The result in data set [2], in data set [8] and in data set [12] was inactive. The “inhibition (INH)” value in data set [13] is “Not Active”. Besides, the Activity result in data set [7] was “Dose-dependent effect”. In addition, the fold change (FC) in [9] turned out to be 2.5.
In the case of `O=C1Nc2c(O)cc(Cl)cc2C(C#CC2CC2)(C(F)(F)F)O1` (racemic), the “inhibition (INH)” value in [3] is given as “Not Active”. The Activity entry in [7] is “Dose-dependent effect”.
